In ChEMBL document CHEMBL1926538, “3,5-Disubstituted-thiazolidine-2,4-dione analogs as anticancer agents: design, synthesis and biological characterization” (Eur J Med Chem, 2012):
The source made the active and inactive calls. No cut-off for these calls is given here.

Tests used:
[1] = Induction of apoptosis in human M12 cells assessed as viable cells at 20 uM after 24 hrs by annexinV-propidium iodide staining-based flow cytometric analysis (reference value: 80.18%); format: functional; details: M12, 24 h, read-out: Activity
U-937 [2] = experiment: Induction of apoptosis in human U937 cells assessed as necrotic cells at 10 uM after 18 hrs by annexinV-propidium iodide staining-based flow cytometric analysis (reference value: 0.7%); format: functional
U-937 [3] = experiment: Induction of apoptosis in human U937 cells assessed as early apoptotic cells at 10 uM after 18 hrs by annexinV-propidium iodide staining-based flow cytometric analysis (reference value: 4.3%); format: functional
U-937 [4] = experiment: Induction of apoptosis in human U937 cells assessed as viable cells at 10 uM after 6 hrs by annexinV-propidium iodide staining-based flow cytometric analysis (reference value: 80.3%); format: functional; details: U-937, 6 h, read-out: Activity
U-937 [5] = experiment: Induction of apoptosis in human U937 cells assessed as viable cells at 3 uM after 18 hrs by annexinV-propidium iodide staining-based flow cytometric analysis (reference value: 87.2%); format: functional; details: U-937, 18 h, read-out: Activity
U-937 [6] = experiment: Induction of apoptosis in human U937 cells assessed as late apoptotic cells at 3 uM after 6 hrs by annexinV-propidium iodide staining-based flow cytometric analysis (reference value: 13.8%); format: functional
U-937 [7] = experiment: Induction of apoptosis in human U937 cells assessed as late apoptotic cells at 3 uM after 3 hrs by annexinV-propidium iodide staining-based flow cytometric analysis (reference value: 8.6%); format: functional
U-937 [8] = experiment: Induction of apoptosis in human U937 cells assessed as early apoptotic cells at 3 uM after 3 hrs by annexinV-propidium iodide staining-based flow cytometric analysis (reference value: 2.8%); format: functional
U-937 [9] = experiment: Induction of apoptosis in human U937 cells assessed as viable cells at 3 uM after 3 hrs by annexinV-propidium iodide staining-based flow cytometric analysis (reference value: 86.3%); format: functional; details: U-937, 3 h, read-out: Activity
U-937 [10] = experiment: Growth inhibition of human U937 cells after 72 hrs by MTS assay in presence of 320 uM AMPK activator AICA; format: functional, cell-based
Method in brief: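 U937 cells exposed 72 h, with or without AICA 320 µM, then MTS added. Absorbance read at 490 nm, expressed as percentage of untreated controls. Data are mean percentage viability, n = 6, error bars SEM.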

[11] = biological target: Proto-oncogene tyrosine-protein kinase Src (Homo sapiens) (UniProt P12931); experiment: Inhibition of SRC at 10 uM
[12] = biological target: Tyrosine-protein kinase SYK (Homo sapiens) (UniProt P43405); experiment: Inhibition of SYK at 10 uM
[13] = biological target: Serine/threonine-protein kinase Sgk1 (Homo sapiens) (UniProt O00141); experiment: Inhibition of SGK1 at 10 uM
[14] = biological target: MAP kinase-activated protein kinase 5 (Homo sapiens) (UniProt Q8IW41); experiment: Inhibition of PRAK at 10 uM
[15] = biological target: Serine/threonine-protein kinase D2 (Homo sapiens) (UniProt Q9BZL6); experiment: Inhibition of PKD2 at 10 uM
[16] = Inhibition of PKGa at 10 uM
[17] = biological target: Protein kinase C zeta type (Homo sapiens) (UniProt Q05513); experiment: Inhibition of PKCzeta at 10 uM
[18] = biological target: Protein kinase C beta type (Homo sapiens) (UniProt P05771); experiment: Inhibition of PKCbeta2 at 10 uM
[19] = Inhibition of P70S6K at 10 uM
[20] = biological target: Dual specificity mitogen-activated protein kinase kinase 1 (Homo sapiens) (UniProt Q02750); experiment: Inhibition of MEK1 at 10 uM
[21] = biological target: Tyrosine-protein kinase Lyn (Homo sapiens) (UniProt P07948); experiment: Inhibition of LYN at 10 uM
[22] = biological target: Insulin receptor (Homo sapiens) (UniProt P06213); experiment: Inhibition of INSR at 10 uM
[23] = biological target: Mitogen-activated protein kinase kinase kinase kinase 4 (Homo sapiens) (UniProt O95819); experiment: Inhibition of HGK at 10 uM
[24] = biological target: Receptor-type tyrosine-protein kinase FLT3 (Homo sapiens) (UniProt P36888); experiment: Inhibition of FLT3 at 10 uM
[25] = biological target: Mitogen-activated protein kinase 3 (Homo sapiens) (UniProt P27361); experiment: Inhibition of Erk1 at 10 uM
[26] = biological target: Casein kinase I isoform delta (Homo sapiens) (UniProt P48730); experiment: Inhibition of Ckld at 10 uM
[27] = biological target: Serine/threonine-protein kinase Chk2 (Homo sapiens) (UniProt O96017); experiment: Inhibition of CHK2 at 10 uM
[28] = biological target: Calcium/calmodulin-dependent protein kinase type IV (Homo sapiens) (UniProt Q16566); experiment: Inhibition of CAMK4 at 10 uM
[29] = biological target: 5'-AMP-activated protein kinase catalytic subunit alpha-2 (Homo sapiens) (UniProt P54646); experiment: Activation of AMPK in human U937 cells assessed as increase in phosphorylated AMPK level at 1 to 10 uM after 1 hr by Western blot analysis; format: cell-based; details: U-937
Method in brief: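 Cells at 5 × 10⁵/mL in growing medium, RPMI 1640 with 10% heat-inactivated FBS, 37 °C, 5% CO₂, exposed 1 h. Lysed by sonication in SDS sample buffer with protease inhibitors plus 1 mM orthovanadate and pyrophosphate, boiled 5 min. Immunoblot probed with rabbit polyclonal anti-phospho-AMPK (Thr172) 1:1000, HRP secondary, chemiluminescence. α-Tubulin reprobe as loading control. One of three independent experiments shown.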

[30] = biological target: c-Jun N-terminal kinase, JNK (Homo sapiens) (UniProt P45983+P53779+P45984); experiment: Inhibition JNK phosphorylation in human U937 cells at 1 to 10 uM after 1 hr by Western blot analysis; format: cell-based; details: U-937
Method in brief: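 U937 cells at 5 × 10^5/mL were exposed to compound for 1 h, then sonicated in SDS/DTT sample buffer with protease inhibitors plus 1 mM orthovanadate and pyrophosphate, and boiled 5 min. Blots were blocked in 5% milk, probed with primary antibody overnight at 4 °C and 1:2000 HRP secondary, and read by chemiluminescence. α-Tubulin reprobe served as loading control. Blots shown represent one of three experiments.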

DU-145 = experiment: Growth inhibition of human DU145 cells after 24 hrs by MTS assay; format: functional, cell-based
Method in brief: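 Cells in RPMI 1640 with 10% heat-inactivated FBS, seeded 2 × 10⁴ cells/well and exposed 24 h. MTS reagent added, then 1 h further incubation at 37 °C, 5% CO₂. Formazan absorbance read at 490 nm. Viability expressed as percentage of untreated controls.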

U-937 [31] = experiment: Cell cycle arrest in human U937 cells assessed as decrease in G1/G0-phase population at 10 uM after 24 hrs by propidium iodide staining-based flow cytometric analysis; format: functional
Method in brief: (§1)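 Cells cultured in RPMI 1640 with 10% FBS and treated 24 h at the indicated concentrations. Stained with propidium iodide for 4 h at 4 °C in the dark. Flow cytometry gave the percentage of cells in G₀/G₁, S, G₂/M and sub-G₁ phases.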

U-937 [32] = experiment: Cell cycle arrest in human U937 cells assessed as accumulation at S-phase after 24 hrs by propidium iodide staining-based flow cytometric analysis; format: functional; method in brief: as §1

Serine/threonine-protein kinase Sgk1 (Homo sapiens), sequence (O00141 whole entry): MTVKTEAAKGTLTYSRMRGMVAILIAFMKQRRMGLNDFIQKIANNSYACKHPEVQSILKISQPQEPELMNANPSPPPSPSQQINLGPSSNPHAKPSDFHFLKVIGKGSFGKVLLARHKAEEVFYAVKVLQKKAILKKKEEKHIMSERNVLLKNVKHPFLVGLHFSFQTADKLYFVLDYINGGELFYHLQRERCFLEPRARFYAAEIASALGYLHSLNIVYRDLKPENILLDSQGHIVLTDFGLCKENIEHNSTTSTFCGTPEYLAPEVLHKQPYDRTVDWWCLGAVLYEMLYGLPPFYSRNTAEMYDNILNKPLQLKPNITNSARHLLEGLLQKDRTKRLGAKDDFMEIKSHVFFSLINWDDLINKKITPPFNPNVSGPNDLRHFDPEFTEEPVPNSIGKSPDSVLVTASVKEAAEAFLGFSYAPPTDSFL
Receptor-type tyrosine-protein kinase FLT3 (Homo sapiens), sequence (P36888 whole entry): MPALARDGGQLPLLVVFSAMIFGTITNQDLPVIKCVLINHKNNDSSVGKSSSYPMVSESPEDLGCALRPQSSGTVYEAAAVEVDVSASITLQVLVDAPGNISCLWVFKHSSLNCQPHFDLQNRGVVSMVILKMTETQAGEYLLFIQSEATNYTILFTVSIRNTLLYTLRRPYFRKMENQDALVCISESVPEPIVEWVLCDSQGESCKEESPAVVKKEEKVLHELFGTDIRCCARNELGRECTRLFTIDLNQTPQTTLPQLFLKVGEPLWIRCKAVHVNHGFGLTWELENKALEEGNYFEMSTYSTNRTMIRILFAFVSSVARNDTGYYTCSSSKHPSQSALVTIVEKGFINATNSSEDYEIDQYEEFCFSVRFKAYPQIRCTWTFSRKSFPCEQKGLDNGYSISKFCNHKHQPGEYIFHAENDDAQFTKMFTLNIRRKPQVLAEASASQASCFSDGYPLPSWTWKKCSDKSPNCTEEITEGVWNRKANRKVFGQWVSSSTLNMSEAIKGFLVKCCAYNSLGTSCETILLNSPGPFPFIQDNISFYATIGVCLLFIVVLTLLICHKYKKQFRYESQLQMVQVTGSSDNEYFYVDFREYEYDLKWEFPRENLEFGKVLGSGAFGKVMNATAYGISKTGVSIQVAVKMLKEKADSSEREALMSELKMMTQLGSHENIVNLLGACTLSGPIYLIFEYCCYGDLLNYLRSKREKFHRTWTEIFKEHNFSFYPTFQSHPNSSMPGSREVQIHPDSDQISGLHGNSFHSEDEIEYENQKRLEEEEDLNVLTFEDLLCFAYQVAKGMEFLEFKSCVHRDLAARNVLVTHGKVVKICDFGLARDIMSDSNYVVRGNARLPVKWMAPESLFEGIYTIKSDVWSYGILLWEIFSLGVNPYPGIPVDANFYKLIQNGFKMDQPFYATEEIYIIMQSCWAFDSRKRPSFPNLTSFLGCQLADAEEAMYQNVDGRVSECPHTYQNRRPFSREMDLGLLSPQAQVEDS
Mitogen-activated protein kinase 3 (Homo sapiens), sequence (P27361 whole entry, canonical isoform): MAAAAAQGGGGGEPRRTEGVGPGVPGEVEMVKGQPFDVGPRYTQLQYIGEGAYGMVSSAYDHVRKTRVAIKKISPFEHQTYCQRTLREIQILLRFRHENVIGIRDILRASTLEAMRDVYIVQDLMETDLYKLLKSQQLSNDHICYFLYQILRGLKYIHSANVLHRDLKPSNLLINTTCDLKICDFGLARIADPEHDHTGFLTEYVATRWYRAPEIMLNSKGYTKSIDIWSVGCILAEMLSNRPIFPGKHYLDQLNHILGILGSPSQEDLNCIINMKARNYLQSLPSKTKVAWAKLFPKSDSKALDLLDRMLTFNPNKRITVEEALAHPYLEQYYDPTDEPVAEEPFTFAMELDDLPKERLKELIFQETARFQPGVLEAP
Protein kinase C zeta type (Homo sapiens), sequence (Q05513 whole entry): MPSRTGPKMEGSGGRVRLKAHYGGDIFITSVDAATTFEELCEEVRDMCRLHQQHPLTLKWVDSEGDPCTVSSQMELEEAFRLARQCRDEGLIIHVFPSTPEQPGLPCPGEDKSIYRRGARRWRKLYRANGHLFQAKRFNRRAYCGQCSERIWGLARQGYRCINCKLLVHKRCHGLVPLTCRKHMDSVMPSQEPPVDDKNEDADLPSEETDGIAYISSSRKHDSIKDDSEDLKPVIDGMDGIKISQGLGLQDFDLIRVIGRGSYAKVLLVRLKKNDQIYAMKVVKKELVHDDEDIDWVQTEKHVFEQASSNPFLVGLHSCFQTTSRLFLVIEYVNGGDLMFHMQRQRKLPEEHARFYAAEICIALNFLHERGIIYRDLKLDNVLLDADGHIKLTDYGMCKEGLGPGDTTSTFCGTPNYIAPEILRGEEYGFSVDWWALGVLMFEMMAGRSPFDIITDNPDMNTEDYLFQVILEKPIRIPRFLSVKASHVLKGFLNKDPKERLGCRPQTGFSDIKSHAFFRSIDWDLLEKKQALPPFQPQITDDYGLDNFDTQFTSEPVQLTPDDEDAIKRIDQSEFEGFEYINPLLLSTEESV
Insulin receptor (Homo sapiens), sequence (P06213 28-758 limits assumed): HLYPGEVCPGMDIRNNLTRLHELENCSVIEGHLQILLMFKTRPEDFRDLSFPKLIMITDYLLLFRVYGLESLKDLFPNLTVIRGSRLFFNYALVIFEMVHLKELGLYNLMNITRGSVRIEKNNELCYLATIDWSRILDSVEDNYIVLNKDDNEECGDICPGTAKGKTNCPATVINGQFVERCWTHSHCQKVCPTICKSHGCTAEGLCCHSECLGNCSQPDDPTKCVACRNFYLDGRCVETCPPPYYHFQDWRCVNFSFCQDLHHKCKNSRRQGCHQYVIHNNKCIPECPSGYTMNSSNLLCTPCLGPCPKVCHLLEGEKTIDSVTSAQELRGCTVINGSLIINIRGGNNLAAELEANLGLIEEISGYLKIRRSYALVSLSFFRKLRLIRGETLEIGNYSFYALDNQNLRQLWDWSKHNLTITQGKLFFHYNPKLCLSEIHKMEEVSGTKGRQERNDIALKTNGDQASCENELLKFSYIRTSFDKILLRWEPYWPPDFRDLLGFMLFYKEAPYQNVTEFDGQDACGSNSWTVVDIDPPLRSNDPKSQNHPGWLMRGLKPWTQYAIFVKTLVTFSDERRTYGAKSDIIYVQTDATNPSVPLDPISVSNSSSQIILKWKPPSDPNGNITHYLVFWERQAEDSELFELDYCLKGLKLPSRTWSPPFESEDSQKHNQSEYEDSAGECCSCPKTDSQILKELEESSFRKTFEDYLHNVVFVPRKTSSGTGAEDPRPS
Insulin receptor (Homo sapiens), sequence (P06213 763-1382 limits assumed): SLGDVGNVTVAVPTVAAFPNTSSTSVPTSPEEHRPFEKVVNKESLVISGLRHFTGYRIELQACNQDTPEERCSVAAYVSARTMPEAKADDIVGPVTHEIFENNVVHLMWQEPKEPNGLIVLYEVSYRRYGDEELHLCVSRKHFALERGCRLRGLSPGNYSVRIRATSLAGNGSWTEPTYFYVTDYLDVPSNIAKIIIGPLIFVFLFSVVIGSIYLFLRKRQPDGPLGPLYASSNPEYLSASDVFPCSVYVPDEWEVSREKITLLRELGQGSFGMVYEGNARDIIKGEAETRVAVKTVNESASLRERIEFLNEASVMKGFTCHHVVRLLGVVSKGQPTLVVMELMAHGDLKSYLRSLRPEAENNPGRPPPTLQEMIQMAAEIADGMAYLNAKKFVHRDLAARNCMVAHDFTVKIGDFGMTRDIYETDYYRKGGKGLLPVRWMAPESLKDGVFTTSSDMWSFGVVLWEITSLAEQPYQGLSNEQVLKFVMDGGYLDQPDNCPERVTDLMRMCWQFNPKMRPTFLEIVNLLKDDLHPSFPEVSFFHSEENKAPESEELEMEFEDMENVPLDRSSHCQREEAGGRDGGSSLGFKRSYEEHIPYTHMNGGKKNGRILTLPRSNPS
Calcium/calmodulin-dependent protein kinase type IV (Homo sapiens), sequence (Q16566 whole entry): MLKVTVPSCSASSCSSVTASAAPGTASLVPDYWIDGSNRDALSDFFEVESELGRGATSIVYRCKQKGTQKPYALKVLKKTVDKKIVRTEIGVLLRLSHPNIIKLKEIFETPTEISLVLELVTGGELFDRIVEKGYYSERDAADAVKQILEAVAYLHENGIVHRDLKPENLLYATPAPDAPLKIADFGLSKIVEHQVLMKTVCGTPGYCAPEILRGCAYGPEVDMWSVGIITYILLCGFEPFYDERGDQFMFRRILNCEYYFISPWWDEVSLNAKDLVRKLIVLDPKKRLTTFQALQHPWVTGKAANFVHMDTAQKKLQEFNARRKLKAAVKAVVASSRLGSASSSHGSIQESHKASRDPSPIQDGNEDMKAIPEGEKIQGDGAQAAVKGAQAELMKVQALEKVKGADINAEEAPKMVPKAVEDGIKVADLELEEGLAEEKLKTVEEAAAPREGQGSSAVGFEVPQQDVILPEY
MAP kinase-activated protein kinase 5 (Homo sapiens), sequence (Q8IW41 whole entry): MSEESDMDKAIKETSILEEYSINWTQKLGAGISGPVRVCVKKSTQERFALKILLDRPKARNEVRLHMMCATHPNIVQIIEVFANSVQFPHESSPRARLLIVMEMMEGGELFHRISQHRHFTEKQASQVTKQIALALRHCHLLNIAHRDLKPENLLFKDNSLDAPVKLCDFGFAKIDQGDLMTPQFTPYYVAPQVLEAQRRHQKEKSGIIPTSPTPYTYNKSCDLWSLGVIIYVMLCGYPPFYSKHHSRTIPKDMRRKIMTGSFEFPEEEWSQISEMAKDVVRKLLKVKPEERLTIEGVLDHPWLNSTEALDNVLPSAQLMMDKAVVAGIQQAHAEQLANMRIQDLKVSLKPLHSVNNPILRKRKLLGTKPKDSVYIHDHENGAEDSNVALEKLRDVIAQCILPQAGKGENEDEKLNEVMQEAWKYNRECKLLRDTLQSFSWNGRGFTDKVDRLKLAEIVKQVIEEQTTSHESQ

Structure (SMILES): NCCN1C(=O)S/C(=C\CCC2CCCCC2)C1=O
- viability at 20 µM [1]: 5.1%
- Activity (U-937 [2]): 2.1%
- Activity (U-937 [3]): 15%
- viability at 10 µM (U-937 [4]): 40.2%
- viability at 3 µM (U-937 [5]): 90.1%
- Activity (U-937 [6]): 16.5%
- Activity (U-937 [7]): 7.7%
- Activity (U-937 [8]): 3.5%
- viability at 3 µM (U-937 [9]): 86.9%
- growth inhibition (GI) (U-937 [10]): Active
- inhibition [11]: 2%
- inhibition [12]: 9%
- inhibition [13]: 14%
- inhibition [14]: 4%
- inhibition [15]: 0%
- inhibition [16]: -2%
- inhibition [17]: -8%
- inhibition [18]: 16%
- inhibition [19]: 5%
- inhibition [20]: 69%
- inhibition [21]: 0%
- inhibition [22]: -2%
- inhibition [23]: -1%
- inhibition [24]: 38%
- inhibition [25]: 21%
- inhibition [26]: -5%
- inhibition [27]: 8%
- inhibition [28]: 71%
- Activity [29]: Active
- inhibition [30]: inactive
- growth inhibition (GI) (DU-145): Active
- Activity (U-937 [31]): Active
- Activity (U-937 [32]): Dose-dependent effect
